22 compounds from ChEMBL document CHEMBL1154873, “Synthesis and evaluation of the alpha-glucosidase inhibitory activity of 3-[4-(phenylsulfonamido)benzoyl]-2H-1-benzopyran-2-one derivatives” (Eur J Med Chem, 2010) can be followed below.

pIC50: −log10 of the molar value. Bounds are passed on as bounds.

This assay in a line: inhibition of yeast alpha-glucosidase pretreated for 10 mins before maltose challenge measured after 10 mins. Further details: species or system Saccharomyces cerevisiae. Summed up: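 0.02 U α-glucosidase with compound in 67 mM potassium phosphate, pH 6.8, preincubated 37 °C 10 min. 0.1 M maltose added, then room temperature 10 min. Glucose detected colorimetrically at A490 against no-compound and no-enzyme/no-compound blanks. Compounds giving over 50% inhibition were retested at eight threefold-diluted concentrations in duplicate, and IC50 was derived by curve fitting.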
For orientation: pIC50 means the IC50 on a negative log10 scale, so that one unit is a factor of ten. On to `O=C(c1ccc(NS(=O)(=O)c2ccccc2)cc1)c1cc2cc(Cl)ccc2oc1=O`, for which the pIC50 is under 4.52.

Regarding `COc1cc2cc(C(=O)c3ccc(NS(=O)(=O)c4ccccc4)cc3)c(=O)oc2cc1OC`, the pIC50 was under 4.52.

Consider `Cc1ccc(S(=O)(=O)Nc2ccc(C(=O)c3cc4cc(Br)ccc4oc3=O)cc2)cc1`, for which the negative-log IC50 (pIC50) is under 4.52.

For `O=C(c1ccc(NS(=O)(=O)c2ccccc2)cc1)c1cc2ccccc2oc1=O`, the pIC50 is 5.48.

For `O=C(c1ccc(NS(=O)(=O)c2ccccc2)cc1)c1cc2ccc(O)cc2oc1=O`, the pIC50 is 5.24.

`Cc1ccc(S(=O)(=O)Nc2ccc(C(=O)c3cc4cc(Br)cc(Br)c4oc3=O)cc2)cc1`: the negative logarithm of the IC50 (pIC50) is 5.11.

For the compound `Cc1ccc(S(=O)(=O)Nc2ccc(C(=O)c3cc4cc(C(C)(C)C)cc(C(C)(C)C)c4oc3=O)cc2)cc1`, the negative-log IC50 (pIC50) was 5.00.

Take `COc1ccc2cc(C(=O)c3ccc(NS(=O)(=O)c4ccc(C)cc4)cc3)c(=O)oc2c1`: the pIC50 is under 4.52.

With `Cc1ccc(S(=O)(=O)Nc2ccc(C(=O)c3cc4ccc(O)cc4oc3=O)cc2)cc1`, the pIC50 was 5.95.

On to `O=C(c1ccc(NS(=O)(=O)c2ccccc2)cc1)c1cc2cc(Br)ccc2oc1=O`, for which the pIC50 is under 4.52.

`O=C(c1ccc(NS(=O)(=O)c2ccccc2)cc1)c1cc2cc(Br)cc(Br)c2oc1=O`: the pIC50 was under 4.52.

`CC(C)(C)c1cc(C(C)(C)C)c2oc(=O)c(C(=O)c3ccc(NS(=O)(=O)c4ccccc4)cc3)cc2c1`: the pIC50 was 5.15.

Turning to `COc1ccc2cc(C(=O)c3ccc(NS(=O)(=O)c4ccccc4)cc3)c(=O)oc2c1`, the pIC50 is under 4.52.

In the case of `Cc1ccc(S(=O)(=O)Nc2ccc(C(=O)c3cc4ccccc4oc3=O)cc2)cc1`, the pIC50 was 5.45.

Take `Cc1ccc(S(=O)(=O)Nc2ccc(C(=O)c3cc4cc(F)ccc4oc3=O)cc2)cc1`: the pIC50 was 5.34.

`Cc1ccc(S(=O)(=O)Nc2ccc(C(=O)c3cc4cc(Cl)ccc4oc3=O)cc2)cc1`: the pIC50 is 4.57.

`CCN(CC)c1ccc2cc(C(=O)c3ccc(NS(=O)(=O)c4ccc(C)cc4)cc3)c(=O)oc2c1`: the negative-log IC50 (pIC50) was 6.46.

With `COc1cc2cc(C(=O)c3ccc(NS(=O)(=O)c4ccc(C)cc4)cc3)c(=O)oc2cc1O`, the negative logarithm of the IC50 (pIC50) was 7.19.

As for `COc1cc2cc(C(=O)c3ccc(NS(=O)(=O)c4ccc(C)cc4)cc3)c(=O)oc2cc1OC`, the pIC50 was 5.25.

Consider `O=C(c1ccc(NS(=O)(=O)c2ccccc2)cc1)c1cc2cc(F)ccc2oc1=O`, for which the pIC50 was 5.14.

On to `CCN(CC)c1ccc2cc(C(=O)c3ccc(NS(=O)(=O)c4ccccc4)cc3)c(=O)oc2c1`, for which the pIC50 is 6.53.

As for `COc1cc2cc(C(=O)c3ccc(NS(=O)(=O)c4ccccc4)cc3)c(=O)oc2cc1O`, the pIC50 was 6.70.
